MrgX1 antag – antagonists of human MrgX1 receptor, primary screen, HEK293 cells, Fluo-4 calcium flux | Mas-related G-protein coupled receptor member X1 (Homo sapiens), Q96LB2 | B-score at 10 µM | BAM8-22 antagonism; hits give low values | 310,000 tested, 1.3% active;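 active = calcium-response B-score plate-corrected more than 3 library SD below zero, starting fluorescence within 5 deviations, no agonist response on first addition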;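 note: peak minus trough fluorescence over baseline after final BAM8-22 challenge near maximal dose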
Target sequence (Q96LB2 whole entry, looked up): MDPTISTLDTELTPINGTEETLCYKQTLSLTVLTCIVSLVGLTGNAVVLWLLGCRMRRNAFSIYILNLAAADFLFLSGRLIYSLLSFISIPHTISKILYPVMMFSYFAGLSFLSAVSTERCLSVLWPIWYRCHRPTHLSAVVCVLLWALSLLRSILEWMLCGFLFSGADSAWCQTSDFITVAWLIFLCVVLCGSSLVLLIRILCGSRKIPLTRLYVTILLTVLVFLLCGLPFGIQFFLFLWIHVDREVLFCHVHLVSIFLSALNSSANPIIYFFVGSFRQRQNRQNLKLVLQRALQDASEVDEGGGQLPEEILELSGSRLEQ
RGS4 block – RGS4 inhibitors, primary screen, cell-based, HEK293 M3R inducible RGS4, calcium flux; Regulator of G-protein signaling 4 (Homo sapiens), P49798; Fluo-4 calcium flux; hits give high values; triggered by carbachol at its EC20; B-score at 10 µM; 310,000 tested, 0.45% active;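 active = B-score, a plate-corrected calcium signal, over three deviations above library mean, with baseline fluorescence within five deviations of library mean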;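 note: RGS4 expression induced by doxycycline in cells with stable M3 receptor; B-score is computed from the integrated fluorescence ratio over baseline after carbachol; higher B-score means a larger calcium signal and so more RGS4 inhibition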
Target sequence (P49798 whole entry, looked up): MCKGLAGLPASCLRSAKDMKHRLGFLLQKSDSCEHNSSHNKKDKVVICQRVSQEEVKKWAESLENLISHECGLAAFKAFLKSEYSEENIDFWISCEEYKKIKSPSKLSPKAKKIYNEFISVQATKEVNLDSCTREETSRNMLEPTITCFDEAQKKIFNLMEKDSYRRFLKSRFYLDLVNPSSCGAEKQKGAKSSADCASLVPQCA
MrgX1 agonist – agonists of human MrgX1 receptor, primary screen, HEK293 cells, Fluo-4 calcium flux | Mas-related G-protein coupled receptor member X1 (Homo sapiens), Q96LB2 | Fluo-4 calcium fluorescence, agonist mode; hits give high values | B-score at 10 µM | 310,000 tested, 0.44% active;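 active = calcium response B-score plate-corrected fluorescence ratio at least 3 library SD, with starting fluorescence B-score inside 5 SD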
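Test system: HEK293 cells stably expressing human MrgX1 receptor; Input: fifteen thousand cells per well; Dosing: compound delivered in addition one of three; Schedule: overnight seeding, then 1 h dark dye loading; Technique: Fluo-4 NW calcium fluorescence; Measure: B-scored fluorescence response ratio; Controls: positive and negative controls per plate.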
RGS4 pot – RGS4 potentiators or activators, primary screen, cell-based, HEK293 M3R inducible RGS4, calcium flux | AID 463111, 2010 | carbachol calcium flux Fluo4; hits give low values | B-score at 10 µM | 310,000 tested, 0.92% active;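 active = B-score of the integrated calcium signal more than 4 SD below the library mean, with starting fluorescence not abnormally high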;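 note: negative B-score means reduced calcium response which marks RGS4 activation or potentiation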
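test system = HEK293 cells with stable M3R and inducible RGS4 | schedule = recording 10 s baseline at 1 Hz, 100 s post-agonist | technique = Fluo4-AM (2 µM) calcium-flux fluorescence, kinetic read | measure = Agonist-evoked peak-minus-minimum fluorescence over baseline, integrated ratio, B score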
MrgX1 PAM – positive allosteric modulators of MrgX1, primary screen, HEK293 cells, Fluo-4 calcium flux | 310,000 tested, 0.63% active | FDSS; hits give high values | Mas-related G-protein coupled receptor member X1 (Homo sapiens), Q96LB2 | B-score at 10 µM;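 active = plate-corrected calcium response at least 3 library SD above typical, normal starting fluorescence, not activating the receptor alone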;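 note: compound read alongside a low EC10 to EC30 dose of BAM8-22 agonist; peak minus trough fluorescence over baseline measured at the second addition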
RGS4 act valid – reduced carbachol calcium response, RGS4-induced M3R cells, confirmation, RGS4 activator project, cell-based, HEK293 M3R/RGS4 inducible, calcium flux, duplicate. shares compounds with RGS4 pot. carbachol calcium flux Fluo4. inhibition, % at 10 µM. 1,100 tested, 89% active;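 active = inhibition above 3 SD of the buffer control wells, cut at about 41% in these data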;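 note: signal is the integrated peak-minus-minimum Fluo4 fluorescence over baseline ratio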
RGS4 act ctr – counter-screen for RGS4 activators: effect in non-induced cells; shares compounds with RGS4 pot; HEK293 M3R non-induced RGS4, Fluo4 calcium flux; after carbachol challenge at its EC90; inhibition, % at 10 µM; 1,100 tested, 82% active;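 active = inhibition exceeding 3 SD of buffer-only control wells, cut at about 26% in these data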;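 note: percent drop in integrated peak-minus-baseline over baseline Fluo4 ratio after carbachol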
* hit, by the source's call; i = inactive; . = no result shown. The list is not random: actives were taken first. Their share in the collection is about 3.5%.

SMILES	MrgX1 antag	RGS4 block	MrgX1 agonist	RGS4 pot	MrgX1 PAM	RGS4 act valid	RGS4 act ctr
O=C1C2=C(c3ccccc31)[N+](=O)C1CCCCC1N2[O-] (centres undefined)	i	i	i	i	i	.	.
Cc1ccccc1NC(=O)c1cccc2nc3ccccc3nc12	i	i	i	-7.8*	i	86*	59*
Cc1cc(C)cc(NC(=O)c2ccc(Cn3nc(C)c(Cl)c3C)o2)c1	i	i	i	-12*	i	70*	64*
CCOc1ccc(C(CCc2ccccc2)NC(=O)c2ccccc2OC)cc1OCC (centres undefined)	i	i	i	i	i	.	.
O=C(CCCN=C1NS(=O)(=O)c2ccccc21)OCc1cc([N+](=O)[O-])cc2c1OCOC2	i	i	i	i	i	.	.
CCOC(=O)c1[nH]c2ccc(Br)cc2c1NC(=O)CCN1CCCC(C)(C)C1	i	i	i	-14*	i	94*	74*
O=C1CC(c2ccco2)Cc2nc(N3CCN(Cc4ccc5c(c4)OCO5)CC3)ncc21 (centres undefined)	i	i	i	-8.9*	i	88*	65*
Cc1coc2cc3oc(=O)c(Cc4ccccc4)c(C)c3cc12	i	i	i	i	i	.	.
O=C(O)c1ccc(S(=O)(=O)Nc2ccc(F)c(Cl)c2)cc1	i	i	i	i	i	.	.
CCOC(=O)c1sc(=NC(=O)c2ccccc2)n(C)c1C	i	i	i	i	i	.	.
CC(=O)c1sc(-c2ccccc2)nc1C	i	i	i	i	i	.	.
OC(C#CCN1CCCC1)(c1ccccc1)c1cccnc1 (centres undefined)	i	i	i	-8.2*	i	92*	86*
CN(C)C/C=C/C(O)(c1ccccc1)c1ccccc1	i	i	i	-9.3*	i	93*	75*
CCOC(=O)c1c(NC(=O)C2CCCN(S(=O)(=O)c3ccc(C)cc3)C2)sc2c1CCCC2 (centres undefined)	i	i	i	i	i	.	.
O=C(O)c1ccccc1NS(=O)(=O)c1ccc(NNC(=S)Nc2ccc(OC(F)F)cc2)c([N+](=O)[O-])c1	.	i	.	-12*	.	0	0
CCCCS/C(=C(/C#N)C(N)=O)c1cc2c([nH]1)CCCC2	i	i	i	-8.2*	i	94*	92*
COc1ccc(N2C(=O)CSC23C(=O)N2CCCc4cccc3c42)cc1 (centres undefined)	i	i	i	-8.3*	i	92*	89*
COc1cccc(CN(C)C(=O)c2cc(-c3ccc(OC)c(OC)c3)nc3ccccc23)c1	i	i	i	-9.8*	i	66*	28*
O=C(c1cccnc1)N(Cc1ccccc1)C1(C(=O)Nc2ccccc2)CCCCC1	i	i	i	i	i	.	.
Cc1ccc(OCC(=O)O/N=C(\N)Cc2ccc([N+](=O)[O-])cc2)cc1C	i	i	i	-11*	i	0	0
COc1cccc(-c2nn(-c3ccc(C)cc3)cc2C(=O)N2CCc3cc(OC)c(OC)cc3C2)c1	i	i	i	-9.2*	i	45*	0
OCCOCCN1CCN(C2=Nc3ccccc3Sc3ccccc32)CC1	i	i	i	i	i	.	.
CN(C)CCC#CC(O)(c1ccccc1)c1ccccc1	i	i	i	-9.9*	i	88*	47*
CCOC(=O)c1csc(NC(=O)c2ccc3c(c2)OCCO3)n1	i	i	i	i	i	.	.
O=C1NC2(CCN(Cc3ccccc3)CC2)Oc2ccccc21	i	i	i	i	i	.	.
SMILES	MrgX1 antag	RGS4 block	MrgX1 agonist	RGS4 pot	MrgX1 PAM	RGS4 act valid	RGS4 act ctr
Nc1cc(=O)[nH]c(SCc2cccc3ccccc23)n1	i	i	i	i	i	.	.
CCCc1nn2c(=O)cc(CSCC(=O)Nc3nnc(CC)s3)nc2s1	i	i	i	i	i	.	.
CNC(=O)C1CC(=O)N(Cc2ccc3c(c2)OCO3)C(=Nc2ccc(OC)cc2)S1 (centres undefined)	i	i	i	-11*	i	0	0
CCc1ccc(NC(=O)CCc2nc3cccnc3n2Cc2ccc(OC)cc2)cc1	i	i	i	-8*	i	0	0
CN1/C(=C\C(=O)Nc2ccc(Cl)cc2)C(C)(C)c2ccccc21	i	i	i	-9.7*	i	92*	95*
CCOC(=O)c1cc(-c2ccccc2)nc2nc(N(CC)CC)sc12	i	i	i	-9*	i	88*	76*
OC(C#CCCN1CCCCC1)(c1ccccc1)C1CCCCC1 (centres undefined)	i	i	i	-9*	i	92*	96*
CNC(C)C#Cc1ccc2c(=O)c3ccccc3oc2c1 (centres undefined)	i	i	i	i	i	.	.
c1ccc(CN2CN=C(Nc3nc4ccccc4s3)NC2)cc1	i	i	i	i	i	.	.
COc1ccc(S(=O)(=O)N2CCCCC2)cc1NC(=O)C1COc2ccccc2O1 (centres undefined)	i	i	i	-13*	i	74*	84*
O=C(Nc1cccc(Cl)c1)Nc1cccc(Cl)c1	i	i	i	i	i	.	.
C[C@@H](O)[C@@H]1NC(=O)c2cc([N+](=O)[O-])cc(I)c2NCC[C@@H](C(N)=O)NC(=O)CNC1=O	i	.	i	.	i	.	.
OCCn1c(SCCOc2ccccc2F)nc2ccccc21	i	i	i	i	i	.	.
Cc1ccccc1N1CCN(CCCN2C(=O)CC(=C(c3ccccc3)c3ccccc3)C2=O)CC1	i	i	i	-8.4*	i	90*	43*
C#CC[N+]1(CC#Cc2cccc(C)c2)CCCCC1	i	i	i	i	i	.	.
O=S(=O)(NCCc1ccccc1)c1cccs1	i	i	i	i	i	.	.
CCC(=O)c1ccc(OCC(=O)OCC(=O)NCC2CCCCC2)cc1	i	i	i	i	i	.	.
